Key:
[1] = test system: Friend leukemia cell line; assay: Inhibitory activity against cellular replication in Friend erythroleukemia cells as growth inhibition.; format: functional; conditions: Mus musculus, read-out: ID50 (the source's name)
Procedure, shortened: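 Exponentially growing parental Friend erythroleukemia cells at (7–8) × 10⁴ cells/mL in DMEM with 15% FBS under 10% CO₂. Incubated with graded 2.5-fold concentration steps. Cell number was counted on day 3 with a particle counter, and percent growth inhibition was calculated from log cell number.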

[2] = test system: Friend leukemia cell line; assay: Inhibitory activity against cellular differentiation in Friend erythroleukemia cells as optimal concentration required for maximum activity.; format: functional, Mus musculus
Procedure, shortened: (§1)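 Parental Friend murine erythroleukemia cells in exponential growth, seeded at (7–8) × 10⁴ cells/mL in Dulbecco's modified Eagle's MEM with 15% fetal bovine serum and 2 mM L-glutamine under 10% CO₂. Exposed to graded 2.5-fold concentration increases. On day 6, hemoglobin-containing cells staining blue with acidic 3,3',5,5'-tetramethylbenzidine peroxide were counted cytologically and reported as percent benzidine-positive cells.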

[3] = test system: Friend leukemia cell line; assay: Inhibitory activity against cellular differentiation in Friend erythroleukemia cells as percentage of benzidine - positive cells.; format: functional, Mus musculus; procedure, shortened: as §1
[4] = test system: Friend erythroleukemia cells, HGPRT- (Mus musculus); assay: Inhibitory activity against cellular replication in hypoxanthine-guanine phosphoribosyltransferase (HGPRT-) Friend murine erythroleukemia cells.; conditions: read-out: ID50 (the source's name)

| IC50 [1] | IC50 [4] | Structure (SMILES) | Optimal concentration [2] | Benzidine positive cells [3] |
| --- | --- | --- | --- | --- |
| > 5 mM |  | Nc1nc(O)c2nc(NO)n(C3O[C@H](CO)[C@@H](O)[C@H]3O)c2n1 (stereo partly specified) | 6 mM | 7% |
| 1.7 mM | 1.7 mM | Nc1nc(O)c2nc(N)n([C@@H]3O[C@H](CO)[C@@H](O)[C@H]3O)c2n1 | 0.4 mM | 34% |
| > 5 mM | > 5 mM | Nc1nc(O)c2nc(OCc3ccccc3)n([C@H]3C[C@H](O)[C@@H](CO)O3)c2n1 | 7 mM | 7% |
| > 8 mM | > 8 mM | CSc1nc2c(O)nc(N)nc2n1C1O[C@H](CO)[C@@H](O)[C@H]1O (stereo partly specified) | 5 mM | 11% |
| > 5 mM | > 5 mM | COc1nc2c(O)nc(N)nc2n1[C@H]1C[C@H](O)[C@@H](CO)O1 | 5 mM | 22% |
| 8 mM | 8 mM | Nc1nc2c(nc(O)n2[C@@H]2O[C@H](CO)[C@@H](O)[C@H]2O)c(=O)[nH]1 [8-HYDROXYGUANOSINE] | 5 mM | 33% |
| > 8 mM | > 8 mM | Nc1nc(O)c2nc(OCc3ccccc3)n(C3O[C@H](CO)[C@@H](O)[C@H]3O)c2n1 (stereo partly specified) | 8 mM | 4% |
| 2.9 mM | 4.9 mM | CNc1nc2c(=O)[nH]c(N)nc2n1[C@@H]1O[C@H](CO)[C@@H](O)[C@H]1O | 1 mM | 42% |
| 3.6 mM | 3.6 mM | [N-]=[N+]=Nc1nc2c(O)nc(N)nc2n1C1O[C@H](CO)[C@@H](O)[C@H]1O (stereo partly specified) | 2 mM | 12% |
| > 8 mM | > 8 mM | COc1nc2c(O)nc(N)nc2n1C1O[C@H](CO)[C@@H](O)[C@H]1O (stereo partly specified) | 8 mM | 7% |
| > 5 mM | > 5 mM | Nc1nc(O)c2nc(Br)n([C@H]3C[C@H](O)[C@@H](CO)O3)c2n1 | 7 mM | 20% |
| 0.29 mM | 0.49 mM | Nc1nc(O)c2ncn([C@H]3C[C@H](O)[C@@H](CO)O3)c2n1 [DEOXYGUANOSINE] |  | 0% |
|  |  | C[S+](C)[O-] [DIMETHYL SULFOXIDE] | 200 mM | 70% |
| 5.4 mM | 10 mM | CS(=O)(=O)c1nc2c(O)nc(N)nc2n1C1O[C@H](CO)[C@@H](O)[C@H]1O (stereo partly specified) | 5 mM | 30% |
| 0.39 mM | 0.39 mM | Nc1nc2c([nH]c(=O)n2[C@H]2C[C@H](O)[C@@H](CO)O2)c(=O)[nH]1 | 0.2 mM | 62% |
| 1.2 mM | 7.8 mM | Nc1nc2c(ncn2[C@@H]2O[C@H](CO)[C@@H](O)[C@H]2O)c(=O)[nH]1 [GUANOSINE] |  | 0% |
| 3.5 mM | 3.5 mM | Nc1nc(O)c2nc(S)n([C@@H]3O[C@H](CO)[C@@H](O)[C@H]3O)c2n1 | 2 mM | 4% |
| > 5 mM | > 5 mM | CN(C)c1nc2c(=O)[nH]c(N)nc2n1[C@@H]1O[C@H](CO)[C@@H](O)[C@H]1O | 5 mM | 68% |
| 5.1 mM | 5.1 mM | Nc1nc2c(nc(Br)n2[C@@H]2O[C@H](CO)[C@@H](O)[C@H]2O)c(=O)[nH]1 | 5 mM | 6% |

Source: ChEMBL document CHEMBL1123086, “8-Substituted guanosine and 2'-deoxyguanosine derivatives as potential inducers of the differentiation of Friend erythroleukemia cells” (1985)
